In brackets after ≈: the same amount, converted by molar mass.
Columns and labels:
MRC5 = experiment: Antiviral activity determined by plaque reduction assay of HCMV (AD-169) in MRC-5 cells; assay type: functional; conditions: Homo sapiens, read-out: ID50 (the source's name)
How it was run: (§1)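 Plaque reduction assay: HSV strains in Vero cells and HCMV in MRC-5 cells. ID50 is the dose giving a 50% fall in plaque numbers relative to untreated controls.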

Vero [1] = experiment: Antiviral activity determined by plaque reduction assay of HSV-1 (BWS) in vero cells; assay type: functional; conditions: Chlorocebus sabaeus, read-out: ID50 (the source's name); how it was run: as §1
Vero [2] = experiment: Antiviral activity determined by plaque reduction assay of HSV-2 (G) in vero cells; assay type: functional; conditions: Chlorocebus sabaeus, read-out: ID50 (the source's name); how it was run: as §1
Vero [3] = experiment: Anticellular activity was determined by cell proliferation assay in vero cells.; conditions: Chlorocebus sabaeus, read-out: ID50 (the source's name)
Mus musculus [4] = experiment: Antiviral activity in terms of percentage survival at a dose of 300 mg/kg after intraperitoneal inoculation of HSV-1(BWS) in mice (6/7); assay type: functional; conditions: ip
How it was run: (§2)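 Female Swiss-Webster mice of about 20 g were infected intraperitoneally with 5 × 10^4 PFU HSV-1 (BWS). Compound was given intraperitoneally twice daily for 5 consecutive days, starting 3 h postinfection. A saline placebo group served as control. Deaths were recorded for 21 days, and survivors and mean survival time in days were taken at the day-21 endpoint.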

Mus musculus [5] = experiment: Compound tested for its effect on mean survival time in mice against HSV-1(BWS) at a dose of 300 mg/kg.; assay type: functional; how it was run: as §2
Mus musculus [6] = experiment: Antiviral activity in terms of percentage survival at a dose of 100 mg/kg after intraperitoneal inoculation of HSV-1(BWS) in mice (7/10); assay type: functional; conditions: ip; how it was run: as §2
Mus musculus [7] = experiment: Compound tested for its effect on mean survival time in mice against HSV-1(BWS) at a dose of 100 mg/kg.; assay type: functional; how it was run: as §2
Mus musculus [8] = experiment: Antiviral activity in terms of percentage survival at a dose of 100 mg/kg after intraperitoneal inoculation of HSV-1(BWS) in mice (9/10); assay type: functional; conditions: ip; how it was run: as §2
Mus musculus [9] = experiment: Antiviral activity in terms of percentage survival at a dose of 300 mg/kg after intraperitoneal inoculation of HSV-1(BWS) in mice (10/10); assay type: functional; conditions: ip; how it was run: as §2

Structure (SMILES)	IC50 (MRC5) [µg/mL]	IC50 (Vero [1]) [µg/mL]	IC50 (Vero [2]) [µg/mL]	IC50 (Vero [3]) [µg/mL]	survival at 300 mg/kg (Mus musculus [4]) [%]	MST (Mus musculus [5]) [days]	survival at 100 mg/kg (Mus musculus [6]) [%]	MST (Mus musculus [7]) [days]	survival at 100 mg/kg (Mus musculus [8]) [%]	survival at 300 mg/kg (Mus musculus [9]) [%]
Nc1ccn(COCOCP(=O)([O-])[O-])c(=O)n1.[Na+].[Na+]	> 100	> 100	> 100	> 100						
COC(CO)OCn1cnc2c(O)nc(N)nc21 (configuration not stated)	> 100	> 100	> 100	> 100						
Nc1nc2c(ncn2CCOCP(=O)(O)O)c(=O)[nH]1 [GS-438]	0.04 (≈ 0.138 µM)	0.08 (≈ 0.277 µM)	0.69 (≈ 2.39 µM)	5 (≈ 17.3 µM)						
Cc1cn(COCOCP(=O)([O-])[O-])c(=O)[nH]c1=O.[Na+].[Na+]	> 100	> 100	> 100	> 100						
Nc1nc2c(ncn2COCCO)c(=O)[nH]1 [ACYCLOVIR]	38.4 (≈ 171 µM)	0.5 (≈ 2.22 µM)	2.4 (≈ 10.7 µM)	> 100	86	20	70			
N.Nc1ccn(CC(CO)CCP(=O)(O)O)c(=O)n1 (configuration not stated)	> 100		> 100	> 100						
Nc1nc(O)c2ncn(COC(CO)OCP(=O)([O-])[O-])c2n1.[Na+].[Na+] (configuration not stated)	0.9	3.3	8.2	> 100						
N.Nc1nc(O)c2ncn(CC(CO)CCP(=O)(O)O)c2n1 (configuration not stated)	> 100		> 100	> 100						
Nc1ncnc2c1ncn2COCOCP(=O)([O-])[O-].[Na+].[Na+]	> 100	> 100	> 100	> 100						
Nc1nc(O)c2ncn(COCOCP(=O)([O-])[O-])c2n1.[Na+].[Na+]	5	2.6	11	> 100		21		20.4	90	100
N.Nc1ncnc2c1ncn2CC(CO)CCP(=O)(O)O (configuration not stated)	> 100		> 100	> 100						
CC(OCn1cnc2c(O)nc(N)nc21)OCP(=O)(O)O (configuration not stated)	> 100	> 100	> 100	> 100						
